Shown are actives, neighbours in structure and some others; about 4.3% of the full set was active somewhere.
TAAR1 antagonist: human TAAR1 antagonists, primary screen, Fluo-8 calcium fluorescence, CHO RD-HGA16 cells; Trace amine-associated receptor 1 (Homo sapiens), Q96RJ0; antagonist; inhibition, % at 3 µM; 1.5% of 360,000 active;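 active means inhibition above a per-plate cutoff, the mean inhibition of test compounds on that plate plus 3 SD, cut at about 49% in these data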
Target sequence (Q96RJ0 whole entry, looked up): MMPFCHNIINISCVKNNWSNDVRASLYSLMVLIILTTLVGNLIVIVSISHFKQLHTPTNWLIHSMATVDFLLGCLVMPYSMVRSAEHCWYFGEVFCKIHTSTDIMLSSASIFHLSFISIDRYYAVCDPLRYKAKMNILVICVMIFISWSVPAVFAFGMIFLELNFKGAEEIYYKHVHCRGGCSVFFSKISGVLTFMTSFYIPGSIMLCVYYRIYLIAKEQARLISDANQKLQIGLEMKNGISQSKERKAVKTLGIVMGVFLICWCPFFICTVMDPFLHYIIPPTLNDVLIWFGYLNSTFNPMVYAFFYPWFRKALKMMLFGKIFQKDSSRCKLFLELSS
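Test system – hTAAR1-expressing CHO RD-HGA16 cells, Gα16-coupled · Also added – β-PEA at EC80 concentration, post-compound challenge · Compound – 3 µM, single point · Incubation – dye loading 75 min at 37 °C, then 30 min room temperature · Measured by – Fluo-8 intracellular calcium dye fluorescence, real-time kinetic reads · Benchmarks – vehicle and agonist controls · Replicates – singlicate, one well per test compound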
HTR2A ag: mouse Htr2a agonists via beta-arrestin recruitment, primary screen, cell-based, luminescence | 5-hydroxytryptamine receptor 2A (Mus musculus), P35363 | CHO-K1 mHTR2A beta-arrestin complementation; percent of 30 µM serotonin response | activation, % at 7.6 µM | 0.66% of 360,000 active;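 active means activation above a run cutoff, the mean activation of all tested compounds plus 3 SD, cut at about 14% in these data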
MC4R antagonist: MC4R antagonists of cAMP signaling, primary screen, cell-based, TR-FRET, antagonist arm of biased-ligand search. 0.48% of 360,000 active. inhibition, % at 6.5 µM. AID 540295, 2011. MC4R-expressing cells, MTII-stimulated cAMP, LANCE TR-FRET;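 active means inhibition above its plate's cutoff, the mean of tested wells on that plate plus 3 SD, cut at about 29% in these data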
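Material: human MC4R-expressing U2OS cells. Probe or stimulus: Melanotan II challenge. Dosing: 6.5 µM single dose. Times: 30-min compound, 1-h challenge, 1-h detection, room temperature. Technique: TR-FRET with Eu-cAMP and labeled anti-cAMP, 671 nm. Replication: singlicate.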
Beta2AR agonist: beta2AR agonists driving receptor internalization, primary screen, cell-based, FAP fluorogen, flow cytometry; response, % (no concentration beside the values); 0.43% of 340,000 active; Am2.2-beta2AR cells; AID 504454, 2011;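 active means response above a set limit, near 3 SD of response in nonfluorescent compounds, cut at about 42% in these data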
MC4R barr agon: MC4R agonists recruiting beta-arrestin, primary screen, cell-based, luminescence, agonist arm of biased-ligand search | Melanocortin receptor 4 (Homo sapiens), P32245 | U2OS MC4R beta-arrestin complementation; percent of melanotan II response, DMSO zero | activation, % at 8.9 µM | 0.98% of 360,000 active | AID 540308, 2011;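 active means activation above a per-plate cutoff, the mean activation of sample wells on that plate plus 3 SD, cut at about 8% in these data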
TAAR1 agonist: human TAAR1 agonists, primary screen, Fluo-8 calcium fluorescence, CHO RD-HGA16 cells; Trace amine-associated receptor 1 (Homo sapiens), Q96RJ0; vehicle wells 0%, saturating PEA agonist 100%; activation, % at 3 µM; AID 624467, 2012; 0.99% of 360,000 active;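 active means activation above the mean activation of all test compounds in the run plus 3 SD, cut at about 38% in these data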
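Repeats: no replicates (n 1) | Material: CHO-derived RD-HGA16 cells with stable Gα16 and human TAAR1 | Technique: Kinetic Fluo-8 calcium fluorescence | Schedule: 17-24 h seeding, 75 min 37 °C dye, 30 min RT | Evaluation: % activation from peak over basal fluorescence ratio, DMSO-to-PEA scaled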
A number is an active result; i = inactive; nt = not tested or not shown.

SMILES	TAAR1 antagonist	HTR2A ag	MC4R antagonist	Beta2AR agonist	MC4R barr agon	TAAR1 agonist
O=C(Nc1ccc([N+](=O)[O-])cc1)c1cccc(S(=O)(=O)Nc2cccnc2)c1	i	i	i	i	i	i
COc1ccc(-c2nc3ncccc3o2)cc1NC(=O)c1cccs1	i	i	i	i	i	i
Cc1cccc(C(=O)NNC(=O)c2ccccc2)c1	i	i	i	i	i	i
COC(=O)[C@]12CCCCC=C1N(Cc1ccccc1)C(=O)[C@H](CC(=O)N1CCC(c3ccccc3)CC1)C2	54	i	nt	nt	nt	i
O=C(N/N=C\c1ccc(F)cc1)c1cc(OCC(F)(F)F)ccc1OCC(F)(F)F	i	i	i	i	i	i
CN(c1ccccc1)c1ccc(/C=C/[N+](=O)[O-])cc1	i	i	i	88	i	i
O=C(COC(=O)c1cc[n+]([O-])cc1)Nc1ccc(SC(F)F)cc1	i	i	i	i	i	i
CC(NC(=O)COC(=O)/C(=C/c1cccs1)c1cccs1)c1ccccc1 (configuration not stated)	51.8	i	i	i	i	i
COc1cc(/C=N/N=C(N)N)ccc1OCc1ccccc1Cl	i	i	i	53.7	i	i
Cc1cccc(Cn2cc(SCC(=O)Nc3nccs3)c3ccccc32)c1	i	i	i	i	8.7	i
CCCN(C(=O)CCNC(=O)Cn1cnc2ccccc2c1=O)c1cccc(Cl)c1	nt	i	i	i	i	nt
CCOc1ccccc1N1CCN(C(=O)c2cccc(-c3ccc(O)cc3)c2)CC1	51	i	i	i	i	i
COc1ccc(NC(=S)Nc2cnc3ccccc3c2)c(OC)c1	i	i	i	i	i	i
NC1=NC[C@H](Cc2ccccc2)N1CCCCC1CCCCC1	58	i	i	i	i	i
Clc1ccc2c(N/N=C/c3ccccc3Br)ccnc2c1	i	i	i	42.0	i	i
O=C1N[C@@H](Cc2ccccc2)COC(=O)[C@@H](Cc2ccc(F)cc2)C/C=C\C[C@@H]1CC(=O)N(CCO)Cc1ccccc1	54.4	i	i	i	i	i
COc1ccc(-c2nc3ccc(Cl)cn3c2Cc2cccc(Cl)c2)cc1OC	i	i	nt	nt	nt	i
CCCn1c(=S)[nH]c2cc(C(=O)NCc3ccccc3OC)ccc2c1=O	i	i	i	nt	i	i
COc1ccc(C(=O)Nc2ccc(C(=O)c3ccccc3)cc2)cc1	i	i	i	i	i	i
COc1ccccc1N1CCN(S(=O)(=O)c2ccc(F)cc2)CC1	i	i	i	i	i	38
O=C(Nc1ccn(Cc2ccccc2F)n1)c1ccc(COc2ccccc2Cl)cc1	54.9	i	i	i	i	i
O=C(Nc1cccnc1)c1cn(-c2ccccc2)nc1-c1cccs1	50.5	i	i	i	i	i
O=C(CSc1ncc(-c2ccc(F)cc2)n1Cc1ccco1)Nc1nccs1	i	i	i	i	i	46
c1ccc(N2CCN(c3ncnc4c3oc3ccccc34)CC2)cc1	49	i	i	i	i	i
O=Cc1ccc2c(c1)OCCOCCOCCOCCO2	i	i	i	nt	i	i
Cc1ccc(NC(=O)Cn2nnc(C(=O)NCc3ccc(Cl)cc3)c2N)cc1F	i	i	i	i	i	i
COc1ccccc1-c1noc2c1C(=O)N(Cc1cn(-c3ccccc3OC)nn1)CC2	i	i	nt	nt	nt	i
CCNC(=O)C1(C)CCN(C(=O)c2ccccc2C(F)(F)F)C1 (configuration not stated)	i	i	i	nt	i	i

Source: PubChem BioAssay (several laboratories)
